# Assay results from different studies.
# Target: Rhodopsin kinase GRK1 (GRK1, Homo sapiens, UniProt Q15835)
# Sequence (Q15835 1-563, as in one of the studies): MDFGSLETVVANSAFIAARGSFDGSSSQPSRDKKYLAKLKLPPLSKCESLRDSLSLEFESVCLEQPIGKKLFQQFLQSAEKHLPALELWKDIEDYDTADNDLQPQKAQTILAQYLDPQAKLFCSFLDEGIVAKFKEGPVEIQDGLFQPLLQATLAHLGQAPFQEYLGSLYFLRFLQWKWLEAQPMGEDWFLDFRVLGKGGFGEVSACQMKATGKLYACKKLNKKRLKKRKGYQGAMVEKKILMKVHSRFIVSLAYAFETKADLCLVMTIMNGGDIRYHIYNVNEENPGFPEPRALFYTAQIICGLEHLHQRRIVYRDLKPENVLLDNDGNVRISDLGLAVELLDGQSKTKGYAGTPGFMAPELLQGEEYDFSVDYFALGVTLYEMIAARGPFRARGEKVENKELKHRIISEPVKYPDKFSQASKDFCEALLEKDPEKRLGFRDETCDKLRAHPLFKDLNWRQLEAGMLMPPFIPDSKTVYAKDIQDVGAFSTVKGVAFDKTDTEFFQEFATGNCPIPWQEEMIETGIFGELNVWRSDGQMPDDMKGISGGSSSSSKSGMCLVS
Structure (SMILES),observed,technique,concentration,remaining binding [%]
COc1ncc2cc3ccccc3nc2c1C#N,cell-free assay,competition with immobilised ligand,5 µM,98
N[C@@H]1CCN(c2nccc(-c3cnn4ncccc34)n2)C1,binding,,1 µM,100
O=C(NCC1CCOCC1)c1n[nH]cc1NC(=O)c1c(F)cccc1F,binding,competition with immobilised ligand,1 µM,77
O=C(c1ccc(Nc2nccc(-c3cc4ccccc4s3)n2)cc1)N1CCC(N2CCCC2)CC1,binding,competition with immobilised ligand,1 µM,93
COCCOc1nc(-c2ccc(Cl)nc2)nc2c1CN(C(=O)c1ncn3ccccc13)CC2,cell-free assay,competition with immobilised ligand,0.1 µM,100
CN(CCCC(F)(F)F)c1nccc(-c2cnn3ncccc23)n1,binding,,1 µM,100
CC(=O)N1CCC(c2ccc(C(=O)NC3=NCCN3)cc2C(F)(F)F)CC1,cell-free assay,competition with immobilised ligand,1 µM,95
C[C@H]1CCN(c2nccc(-c3cnn4ncccc34)n2)C1,binding,,1 µM,74
CCN1CCN(Cc2ccc(C(=O)Nc3ccc(C)c(Oc4ccc5c(c4)CC(=O)N5)c3)cc2C(F)(F)F)CC1,binding,competition with immobilised ligand,1 µM,100
CC1=C(C#N)C(c2ccc3c(c2)c(NC(=O)c2ccccc2C)nn3C)C(C#N)=C(C)N1,cell-free assay,competition with immobilised ligand,1 µM,88
F[C@@H]1CCN(c2nccc(-c3cnn4ncccc34)n2)C1,binding,,1 µM,100
O=C(c1ccc(Nc2ncc(Cl)c(-c3ccc(Cl)s3)n2)cc1)N1CCC(N2CCCC2)CC1,binding,competition with immobilised ligand,1 µM,100
COc1cnc(Nc2cccc(S(N)(=O)=O)c2)nc1N1CCN(c2ccccc2)C(=O)C1,binding,competition with immobilised ligand,1 µM,97
CN(C(=O)c1ccccc1)c1cc(N(C)c2ccc3c(c2)CCc2ccc(C(=O)NCCN4CCOCC4)cc2C3=O)ccc1F,cell-free assay,competition with immobilised ligand,1 µM,93
c1cnn2ncc(-c3ccnc(N4CCC45COC5)n3)c2c1,binding,,1 µM,61
CS(=O)(=O)N1CCCC(NC(=O)[C@H](CCC2CCCCC2)NC(=O)c2ccc(CNc3ncnc4c3nnn4-c3ccccc3)cc2)C1 (stereo partly shown),cell-free assay,competition with immobilised ligand,0.1 µM,94
C=CC(=O)N1CCC(C(=O)NCC(=O)N2CCN(c3nc(-c4cnc(N)nc4C(F)F)nc(N4CCOCC4)n3)CC2)CC1,binding,competition with immobilised ligand,1 µM,67
CS(=O)(=O)c1cc(C2(NC(=O)c3cncc4c3cnn4-c3ccc(F)cc3)CC2)ccn1,cell-free assay,competition with immobilised ligand,1 µM,87
O=C(NCCCN1CCOCC1)c1ccc(Nc2nccc(-c3cc4ccccc4s3)n2)cc1,binding,competition with immobilised ligand,1 µM,74
